Measurements reported in ChEMBL document CHEMBL4673366, “Cyclic Phosphopantothenic Acid Prodrugs for Treatment of Pantothenate Kinase-Associated Neurodegeneration” (J Med Chem, 2020).

Columns and labels:
[1] = Stability of compound in human whole blood assessed as half life; assay type: ADME, tissue-based
[2] = Induction of Coenzyme A regeneration in human IMR-32 PANK2 knockdown cells at 50 uM for 24 hrs by HPLC analysis relative to control; assay type: functional
Method in brief: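 PANK2-knockout neuroblastoma cells were grown in MEM with 10% FBS and 1 µg/mL puromycin and seeded at 0.2×10⁶ cells/well. After 72 h, they were dosed at 50 µM in DMSO (final 0.1%) at 37 °C. Washed, frozen pellets were reconstituted in ammonium acetate (pH 5.1) with internal standard, and free CoA was measured by LC-MS/MS. Intracellular volume was taken as 2 µL/10⁶ cells; results are fold over vehicle-treated cells.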

[3] = Apparent permeability in porcine brain endothelial cells; assay type: ADME, cell-based, Sus scrofa, Endothelial cell; details: pig
[4] = Stability of compound in human hepatocytes assessed as half life; assay type: ADME, cell-based, Hepatocyte

| half-life [1] [min] | Structure (SMILES) | fold change (FC) [2] | further results |
| --- | --- | --- | --- |
| 11.4 | CC(C)(C)C(=O)OCO[P@@]1(=O)OCC(C)(C)[C@H](C(=O)NCCC(=O)OC2CCN(Cc3ccccc3)C2)O1 (some centres undefined) | 207 | – |
| – | COC(=O)CCNC(=O)[C@@H]1O[P@](=O)(Oc2ccccc2C(=O)OC)OCC1(C)C | 4 | – |
| 16.8 | CCOC(=O)CCNC(=O)[C@@H]1O[P@@](=O)(OCOC(=O)C(C)(C)C)OCC1(C)C | 85 | – |
| – | COC(=O)CCNC(=O)[C@@H]1O[P@](=O)(Oc2ccc(F)cc2)OCC1(C)C | 87 | Papp [3]: 16 ×10⁻⁶ cm/s |
| – | COC(=O)CCNC(=O)[C@@H]1O[P@](=O)(OCOC(=O)C(C)(C)C)OCC1(C)C | 106 | – |
| > 60 | COC(=O)CCNC(=O)[C@@H]1O[P@@](=O)(OCOC(=O)c2scnc2C(C)(C)C)OCC1(C)C (relative stereo) | – | – |
| < 9.6 | CC(C)(C)C(=O)OCO[P@@]1(=O)OCC(C)(C)[C@H](C(=O)NCCC(=O)OCc2cncs2)O1 | 133 | – |
| < 9.6 | COC(=O)CCNC(=O)[C@@H]1O[P@@](=O)(OCOC(=O)c2ccns2)OCC1(C)C (relative stereo) | – | – |
| – | COC(=O)CCNC(=O)[C@@H]1OP(=O)(OCOC(=O)c2scnc2C)OCC1(C)C (mixture of isomers) | 44 | – |
| < 9.6 | CCc1cc(C(=O)OCO[P@]2(=O)OCC(C)(C)[C@H](C(=O)NCCC(=O)OC)O2)n(C)n1 (relative stereo) | – | – |
| – | COC(=O)CCNC(=O)[C@@H]1OP(=O)(OCOC(=O)C(C)C)OCC1(C)C (mixture of isomers) | 92 | – |
| – | COC(=O)CCNC(=O)[C@@H]1OP(=O)(OCOC(=O)c2ccns2)OCC1(C)C (mixture of isomers) | 37 | – |
| < 9.6 | CC(C)(C)C(=O)OCO[P@@]1(=O)OCC(C)(C)[C@H](C(=O)NCCC(=O)OCCc2ccccn2)O1 | 100 | – |
| > 60 | COC(=O)CCNC(=O)[C@@H]1O[P@@](=O)(OCOC(=O)c2cc(C)nn2C)OCC1(C)C (relative stereo) | – | – |
| 26.4 | COC(=O)CCNC(=O)[C@@H]1O[P@](=O)(OCOC(=O)c2scnc2C(C)(C)C)OCC1(C)C (relative stereo) | – | – |
| – | COC(=O)CCNC(=O)[C@@H]1OP(=O)(OCOC(=O)c2cnccn2)OCC1(C)C (mixture of isomers) | 77 | – |
| – | COC(=O)CCNC(=O)[C@@H]1O[P@@](=O)(OCOC(=O)C(C)(C)C)OCC1(C)C | 198 | – |
| – | CCc1cc(C(=O)OCOP2(=O)OCC(C)(C)[C@H](C(=O)NCCC(=O)OC)O2)n(C)n1 (mixture of isomers) | 130 | – |
| ≥ 58.2 | CCc1cc(C(=O)OCO[P@@]2(=O)OCC(C)(C)[C@H](C(=O)NCCC(=O)OC)O2)n(C)n1 | 14 | half-life [4]: 18 min; Papp [3]: 11.8 ×10⁻⁶ cm/s |
| > 60 | CC(C)(C)OC(=O)CCNC(=O)[C@@H]1OP(=O)(OCOC(=O)C(C)(C)C)OCC1(C)C (mixture of isomers) | 2 | – |
| > 60 | COC(=O)CCNC(=O)[C@@H]1O[P@@](=O)(OCOC(=O)c2scnc2C)OCC1(C)C | 40 | half-life [4]: 30 min; Papp [3]: 5.1 ×10⁻⁶ cm/s |
| 16.2 | COC(=O)CCNC(=O)[C@@H]1O[P@](=O)(OCOC(=O)c2ocnc2C)OCC1(C)C | – | – |
| < 9.6 | COC(=O)CCNC(=O)[C@@H]1O[P@](=O)(OCOC(=O)c2ccnn2C)OCC1(C)C | – | – |

| half-life [1] [min] | Structure (SMILES) | fold change (FC) [2] | further results |
| --- | --- | --- | --- |
| > 60 | CC(C)(C)C(=O)OCO[P@@]1(=O)OCC(C)(C)[C@H](C(=O)NCCC(=O)O)O1 | 4 | – |
| – | COC(=O)CCNC(=O)[C@@H]1O[P@@](=O)(Oc2ccc(F)cc2)OCC1(C)C | 2 | – |
| – | COC(=O)CCNC(=O)[C@@H]1OP(=O)(OCOC(=O)c2ccccc2)OCC1(C)C (mixture of isomers) | 278 | – |
| > 60 | COC(=O)CCNC(=O)[C@@H]1O[P@@](=O)(OCOC(=O)c2ccnn2C)OCC1(C)C (relative stereo) | – | – |
| – | COC(=O)CCNC(=O)[C@@H]1OP(=O)(OCOC(=O)C2(C(N)=O)CC2)OCC1(C)C (mixture of isomers) | 12 | – |
| – | COC(=O)CCNC(=O)[C@@H]1O[P@@](=O)(OC(C)OC(=O)C(C)(C)C)OCC1(C)C (some centres undefined) | 3 | – |
| – | COC(=O)CCNC(=O)[C@@H]1OP(=O)(OCOC(=O)c2ccncc2)OCC1(C)C (mixture of isomers) | 35 | – |
| < 9.6 | COC(=O)CCNC(=O)[C@@H]1O[P@](=O)(OCOC(=O)c2cc(C(C)(C)C)n[nH]2)OCC1(C)C (relative stereo) | – | – |
| – | COC(=O)CCNC(=O)[C@@H]1OP(=O)(OCOC(=O)OC(C)C)OCC1(C)C (mixture of isomers) | 199 | – |
| – | COC(=O)CCNC(=O)[C@@H]1OP(=O)(OCOC(=O)c2cc(C(C)(C)C)n[nH]2)OCC1(C)C (mixture of isomers) | 85 | – |
| 31.2 | COC(=O)CCNC(=O)[C@@H]1O[P@@](=O)(OCOC(=O)c2ocnc2C)OCC1(C)C (relative stereo) | – | – |
| – | CCC(CC)C(=O)OCOP1(=O)OCC(C)(C)[C@H](C(=O)NCCC(=O)OC)O1 (mixture of isomers) | 369 | – |
| – | COC(=O)CCNC(=O)[C@@H]1OP(=O)(OCOC(=O)c2cc(C)nn2C)OCC1(C)C (mixture of isomers) | 42 | – |
| < 9.6 | CC(C)(C)C(=O)OCO[P@@]1(=O)OCC(C)(C)[C@H](C(=O)NCCC(=O)OCCS(C)(=O)=O)O1 | 121 | – |
| < 9.6 | COC(=O)CCNC(=O)[C@@H]1O[P@](=O)(OCOC(=O)c2scnc2C)OCC1(C)C (relative stereo) | – | – |
| < 9.6 | COC(=O)CCNC(=O)[C@@H]1O[P@](=O)(OCOC(=O)c2ccns2)OCC1(C)C (relative stereo) | – | – |
| – | COC(=O)CCNC(=O)[C@@H]1OP(=O)(OCOC(=O)c2scnc2C(C)(C)C)OCC1(C)C (mixture of isomers) | 3 | – |
| – | COC(=O)CCNC(=O)[C@@H]1OP(=O)(OCOC(=O)c2cncs2)OCC1(C)C (mixture of isomers) | 88 | – |
| < 9.6 | COC(=O)CCNC(=O)[C@@H]1O[P@](=O)(OCOC(=O)c2cc(C)nn2C)OCC1(C)C (relative stereo) | – | – |
| – | COC(=O)CCNC(=O)[C@@H]1OP(=O)(OCOC(=O)c2ccnn2C)OCC1(C)C (mixture of isomers) | 58 | – |
| – | COC(=O)CCNC(=O)[C@@H]1OP(=O)(OCOC(=O)c2ocnc2C)OCC1(C)C (mixture of isomers) | 39 | – |
| – | CCCC(=O)OCOP1(=O)OCC(C)(C)[C@H](C(=O)NCCC(=O)OC)O1 (mixture of isomers) | 84 | – |

| Structure (SMILES) | half-life [1] [min] | fold change (FC) [2] | further results |
| --- | --- | --- | --- |
| COC(=O)CCNC(=O)C1OP(=O)(Oc2ccc(F)cc2)OCC1(C)C (mixture of isomers) | > 60 | – | – |
| COC(=O)CCNC(=O)[C@@H]1O[P@](=O)(Oc2ccc(C[C@H](N)C(=O)OC)cc2)OCC1(C)C | 30 | 81 | – |
| COC(=O)CCNC(=O)[C@@H]1O[P@](=O)(Oc2ccc(S(F)(F)(F)(F)F)cc2)OCC1(C)C | 30 | 34 | – |
| COC(=O)CCNC(=O)[C@@H]1OP(=O)(Oc2ccc(F)cc2)OCC1(C)C (mixture of isomers) | > 60 | – | – |
| COC(=O)CCNC(=O)[C@@H]1O[P@](=O)(Oc2ccc(C#N)cc2)OCC1(C)C | 27.6 | 7 | – |
| COC(=O)CCNC(=O)[C@@H]1O[P@](=O)(Oc2ccc(C(F)(F)F)cc2)OCC1(C)C | > 60 | 102 | – |
